Data set [1] relates to Chikungunya virus. Description: Antiviral activity against wild type Chikungunya virus IMT infected in HEK293T cells assessed as reduction in virus infection after 24 hrs by FITC immunofluorescence-based single cell quantification high content screening assay. The format is functional. To be noted: HEK-293T.
Data set [2] is described as follows: Cytotoxicity against HEK293T cells assessed as reduction in cell viability after 24 hrs by CellTiter-Glo luminescent assay. It counts as cell-based, HEK-293T. To be noted: human. The method, boiled down: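 HEK 293T cell viability was measured by CellTiter-Glo luminescence after 24 h exposure to serial dilutions. Data were normalized to untreated cells (100%) and reagent background (0%). CC50, the concentration reducing viability by 50%, came from a five-parameter asymmetric fit.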

For data set [3], the system named is Chikungunya virus. The data set can be described thus: Antiviral activity against full length Gaussia princeps Gluc-tagged Chikungunya virus IMT infected in HEK293T cells assessed as reduction in virus infection after 24 hrs by Gaussia luciferase reporter gene assay. The note with it: HEK-293T. It counts as functional, cell-based.
Data set [4] is described as follows: Selectivity index, ratio of CC50 for HEK293T cells to EC50 for full length Gaussia princeps Gluc-tagged Chikungunya virus IMT. The format is toxicity. The note with it: human, read-out: Ratio CC50/EC50.
The nature of data set [5]: Half life in human liver microsomes. It counts as ADME, microsome. A digest of the protocol:
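Compounds were incubated with human liver microsomes. Half-life = ln(2)/slope, where the slope is ln(% detected) plotted against time, using the mean of at least 3 independent experiments.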

The subject of the next data set is Liver. The data set can be described thus: Intrinsic clearance in human liver microsomes. It counts as ADME, microsome. The method, boiled down:
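Intrinsic clearance was measured in human liver microsome incubation and expressed in μL min−1 mg−1 microsomal protein.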
(Microsomes from liver hold many membrane-bound enzymes, among them those of drug oxidation.)

Data set [6] can be described thus: Terminal half life in C57BL/6 mouse at 3 mg/kg, iv. The note with it: in vivo, read-out: beta t1/2 (converted). It counts as ADME, organism-based. A digest of the protocol:
(§1)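 Male C57BL/6 mice received a single 3 mg/kg iv or 10 mg/kg po dose of a solution in 5% DMSO, 70% PEG400 and 25% water. Results are terminal half-life (h), plasma clearance (mL min−1 kg−1), Vss (L/kg), Tmax (h), Cmax (ng/mL) and oral bioavailability. Values are mean ± SD of three mice.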

Data set [7] is described as follows: Terminal half life in C57BL/6 mouse at 10 mg/kg, po. The format is ADME, organism-based. The note with it: in vivo, read-out: beta t1/2 (converted). The method, boiled down:
as §1

Data set [8] can be described thus: Plasma clearance in C57BL/6 mouse at 3 mg/kg, iv. The format is ADME, organism-based. The method, boiled down: as §1
A short description of data set [9]: Volume of distribution in steady state in C57BL/6 mouse at 3 mg/kg, iv. The format is ADME, organism-based. To be noted: in vivo, read-out: Vdss. A digest of the protocol: as §1
Data set [10] can be described thus: Tmax in C57BL/6 mouse at 10 mg/kg, po. It counts as ADME, organism-based. The note with it: in vivo. The method, boiled down:
as §1

Data set [11] in a line: Cmax in C57BL/6 mouse at 10 mg/kg, po. The format is ADME, organism-based. On the set-up: dose 10 mg/kg, route oral. The note with it: in vivo. The method, boiled down: as §1
Data set [12] can be described thus: Oral bioavailability in C57BL/6 mouse at 10 mg/kg. The note with it: in vivo. It counts as ADME, organism-based. A digest of the protocol: as §1
Data set [13] is described as follows: Plasma concentration in C57BL/6 mouse at 3 mg/kg, iv administered as single dose measured within 1 hr post dose by HPLC-MS/MS analysis. It counts as ADME, organism-based. The method, boiled down:
(§2)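 Male C57BL/6 mice received a single 3 mg/kg iv or 10 mg/kg po dose in 5% DMSO/70% PEG400/25% water. Plasma was sampled at set times over 24 h and analysed by HPLC-MS/MS, with a quantification limit of 0.5 ng/mL. Values are mean ± SD of three mice.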

Data set [14] has as its system Chikungunya virus. The data set can be described thus: Antiviral activity against Chikungunya virus IMT infected in HEK 293T cells assessed as reduction in viral load measured up to 24 hrs by qRT-PCR analysis. It counts as functional, cell-based. Background: Real-time PCR tracks product formation cycle by cycle.
Data set [15] in a line: Plasma concentration in C57BL/6 mouse at 10 mg/kg, po administered as single dose measured at 24 hrs by HPLC-MS/MS analysis. The format is ADME, organism-based. The method, boiled down: as §2
For data set [16], the system named is Chikungunya virus. Description: Antiviral activity against Chikungunya virus IMT infected in HEK 293T cells assessed as reduction in viral load at 5 uM measured up to 24 hrs by qRT-PCR analysis relative to control. It counts as functional.
The subject of data set [17] is Chikungunya virus. The data set can be described thus: Antiviral activity against Chikungunya virus IMT infected in HEK 293T cells assessed as reduction in viral load at 10 uM measured up to 24 hrs by qRT-PCR analysis relative to control. It counts as functional.
For data set [18], the system named is Chikungunya virus. The data set can be described thus: Antiviral activity against Chikungunya virus IMT infected in HEK 293T cells assessed as reduction in viral load at 25 uM measured up to 24 hrs by qRT-PCR analysis relative to control. It counts as functional.
Data set [19] can be described thus: Plasma concentration in C57BL/6 mouse at 10 mg/kg, po administered as single dose measured within 1 hr post dose by HPLC-MS/MS analysis. It counts as ADME, organism-based. A digest of the protocol: as §2
Data set [20] can be described thus: Plasma concentration in C57BL/6 mouse at 3 mg/kg, iv administered as single dose measured at 24 hrs by HPLC-MS/MS analysis. The format is ADME, organism-based. A digest of the protocol: as §2
Data set [21] relates to Chikungunya virus. The data set can be described thus: Antiviral activity against Chikungunya virus IMT infected in HEK 293T cells assessed as reduction in viral load measured up to 24 hrs by qRT-PCR analysis relative to control. It counts as functional, cell-based.
The test system of data set [22] is Chikungunya virus. Description: Antiviral activity against full length gluc-tagged Chikungunya virus 2008 Singapore SGP11 infected in HEK293T cells assessed as reduction in virus infection after 24 hrs by gaussia luciferase reporter gene assay. It counts as functional, cell-based. To be noted: 2008 Singapore SGP11, HEK-293T. Background: A reporter such as luciferase makes a cellular process visible.

The subject of data set [23] is Chikungunya virus. The data set can be described thus: Antiviral activity against full length gluc-tagged Chikungunya virus 2013 Caribbean CNR20235 infected in HEK293T cells assessed as reduction in virus infection after 24 hrs by gaussia luciferase reporter gene assay. The format is functional, cell-based. The note with it: 2013 Caribbean CNR20235, HEK-293T.
The test system of data set [24] is Chikungunya virus. Description: Antiviral activity against full length gluc-tagged Chikungunya virus IMT infected in human BJ cells assessed as reduction in virus infection after 24 hrs by gaussia luciferase reporter gene assay. The format is functional, cell-based.
Data set [25] is described as follows: Cytotoxicity against human BJ cells assessed as reduction in cell viability after 24 hrs by CellTiter-Glo luminescent assay. It counts as cell-based. A digest of the protocol:
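BJ human fibroblast viability was measured by CellTiter-Glo luminescence after 24 h exposure to serial dilutions. Data were normalized to untreated cells (100%) and reagent background (0%). CC50 came from a five-parameter asymmetric fit.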

Consider `CCCNC(=O)[C@@H]1C[C@H]2CCC[C@@H](C1)[C@@H]2NC(=O)c1cc2sc(Br)nc2n1Cc1ccc(OC)cc1`, for which the figures for the concentration for a half-maximal effect (EC50) with Chikungunya virus [1] and with Chikungunya virus [3] were 12.6 µM and 7.23 µM, respectively. Further, the CC50 (commonly the concentration that lowers cell viability or growth by half) at 24 h in [2] is over 100 µM. For the same molecule, the selectivity ratio in [4] was over 14. In addition, the half-life in [5] was 52 min; in data set [6], 65.4 min; in [7] it was 83.4 min. This molecule also registered a CLH in the data set with Liver of 26.7 µL/min. For the same molecule, the clearance – broadly, a measure of how efficiently the substance is removed, as volume per time – in data set [8] was 5.68 mL/min/kg. In data set [9], the Vd was found to be 0.337 L/kg. Moreover, the Tmax (commonly the time from dosing to the highest level) in data set [10] amounted to 20 min. Moreover, the highest level in [11] (Cmax) was 6700 ng/mL. Further, the bioavailability (as a rule, the share of a dose that reaches the circulation, judged against a reference dose that is usually intravenous) in [12] amounted to 39.1%. For the same molecule, the concentration at 1 h in data set [13] and in [19] was 17 µM throughout. Moreover, the inhibition result in the data set with Chikungunya virus [14] is “Dose-dependent effect”. In addition, the concentration at 24 h in [15] and in data set [20] was under 0.5 ng/mL in each case. The “fold change (FC)” value with Chikungunya virus [16], with Chikungunya virus [17] and in the data set with Chikungunya virus [18] was “<=5” in each case. Also, the Activity result in the data set with Chikungunya virus [21] was “Dose-dependent effect”.
Consider `CCCNC(=O)[C@H]1[C@@H]2CCC[C@H]1CN(C(=O)c1cc3sc(-c4ccccc4)nc3n1Cc1ccc(OC)cc1)C2`, for which the half-maximal effective concentration (EC50) (in general, the midpoint of the concentration-response curve) with Chikungunya virus [1] came to 12.5 µM; in the data set with Chikungunya virus [3], 9.64 µM. Besides, the CC50 at 24 h in [2] is over 100 µM. Besides, in [4], the selectivity ratio is over 10. Further, the half-life in data set [5] was 35.1 min.
For `[2H]C([2H])(c1ccc(OC)cc1)n1c(C(=O)N2CCC(C(=O)NC([2H])(C([2H])([2H])[2H])C([2H])([2H])[2H])CC2)cc2sc(Br)cc21` the same measures were 2 µM, 1.72 µM, over 100 µM, over 58 and 3.8 min.
For `[2H]C([2H])([2H])C([2H])(NC(=O)C1CCN(C(=O)c2cc3sc(Br)cc3n2Cc2ccc(OC)cc2)CC1)C([2H])([2H])[2H]` the same measures were 1.63 µM, 1.55 µM, over 100 µM, over 65 and 5.33 min.
Taken in the same sequence, the figures for `CCCNC(=O)C1CC12CCN(C(=O)c1cc3sc(Br)nc3n1Cc1ccc(OC)cc1)CC2` (stereo not drawn) were over 25 µM, 8.21 µM, 81.3 µM, 9.9 and 4.97 min.
In the case of `CCCNC(=O)C1CC12CCN(C(=O)c1cc3sc(-c4ccccc4)nc3n1Cc1ccc(OC)cc1)CC2` (stereo not drawn), the 50% effective concentration (EC50) was 14.1 µM with Chikungunya virus [1] and 7.7 µM in the data set on Chikungunya virus [3]. In addition, in data set [2], the CC50 at 24 h was over 100 µM. The selectivity ratio in data set [4] is over 13. The molecule further displayed a half-life in [5] of 41.8 min.
For `CCCNC(=O)C1CCN(C(=O)c2cc3oc(Br)cc3n2Cc2ccc(OC)cc2)CC1` the same measures were 1.86 µM, 1.93 µM, 21.9 µM, 11 and 9.5 min.
As for `[2H]C([2H])(c1ccc(OC)cc1)n1c(C(=O)N2CCC(C(=O)NCCC)CC2)cc2sc(Br)cc21`, the concentration giving a half-maximal response (EC50) came out at 2.06 µM with Chikungunya virus [1] and 2.03 µM in the data set on Chikungunya virus [3]. Also, in [2], the cytotoxic concentration (CC50) at 24 h was over 100 µM. Also, the selectivity ratio in data set [4] was over 49. In data set [5], the half-life stood at 3.53 min.
Turning to `CCCNC(=O)C1CCN(C(=O)c2cc3ncsc3n2Cc2ccc(OC)cc2)CC1`, the EC50 in the data set on Chikungunya virus [1] turned out to be 14 µM; with Chikungunya virus [3], 9.39 µM. Also, the CC50 at 24 h in data set [2] stood at 42.7 µM. Also, the selectivity ratio in data set [4] turned out to be 4.5. Further, the half-life in data set [5] stood at 32.6 min.
Taken in the same sequence, the figures for `CCCNC(=O)C1CCN(C(=O)c2cc3sc(Br)nc3n2Cc2ccc(OC)cc2)CC1` were 2.96 µM, 1.06 µM, 36.7 µM, 35 and 2.99 min.
For `CCCNC(=O)C1CC12CCN(C(=O)c1cc3sc(Br)cc3n1Cc1ccc(OC)cc1)CC2` (stereo not drawn) the same measures were 15.7 µM, 9.35 µM, over 100 µM, over 11 and 5.83 min.
Taken in the same sequence, the figures for `CCCNC(=O)[C@H]1[C@@H]2CCC[C@H]1CN(C(=O)c1cc3sc(Br)cc3n1Cc1ccc(OC)cc1)C2` were 14.8 µM, 6.98 µM, over 100 µM, over 14 and 3.62 min.
As to `NC(=O)c1ncn([C@@H]2O[C@H](CO)[C@@H](O)[C@H]2O)n1` [RIBAVIRIN], the half-maximal cytotoxic concentration (CC50) at 24 h in [2] and in data set [25] was over 100 µM throughout. For the same molecule, the half-maximal effective concentration (EC50) with Chikungunya virus [3] is 16.2 µM; in the data set on Chikungunya virus [22], 1.89 µM; with Chikungunya virus [23] it was 1.97 µM; with Chikungunya virus [24] it was 9.71 µM.

Source of the values: ChEMBL document CHEMBL4007509, “Structural Optimizations of Thieno[3,2-b]pyrrole Derivatives for the Development of Metabolically Stable Inhibitors of Chikungunya Virus” (J Med Chem, 2017).
